Assay results from ChEMBL document CHEMBL1154150, “Synthesis and anticonvulsant activity of some new bishydrazones derived from 3,4-dipropyloxythiophene” (Eur J Med Chem, 2009).
Activity calls are given as the source filed them. The rule behind the calls is not given here.

What was measured:
[1] = tested on: Mus musculus; test: Anticonvulsant activity in CF1 mouse assessed as protection against subcutaneous metrazole-induced seizures at 100 mg/kg, ip after 4 hrs; assay type: functional, organism-based; design: dose 100 mg/kg
[2] = tested on: Mus musculus; test: Anticonvulsant activity in CF1 mouse assessed as protection against subcutaneous metrazole-induced seizures at 30 mg/kg, ip after 0.5 hrs; assay type: functional, organism-based; design: dose 30 mg/kg
[3] = tested on: Mus musculus; test: Neurotoxicity in CF1 mouse at 300 mg/kg, ip after 4 hrs by rotarod test; assay type: toxicity, organism-based; design: dose 300 mg/kg, route intraperitoneal; settings: in vivo
Summary of the method: (§1)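 Rotorod neurotoxicity in male CF-1 mice (18–25 g) after i.p. compound in 0.5% methyl cellulose/water or PEG 200 at 30, 100 or 300 mg/kg; reported as number showing toxicity/number tested.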

[4] = tested on: Mus musculus; test: Neurotoxicity in CF1 mouse at 30 mg/kg, ip after 0.5 hrs by rotarod test; assay type: toxicity, organism-based; design: dose 30 mg/kg, route intraperitoneal; settings: in vivo; summary of the method: as §1
[5] = tested on: Mus musculus; test: Anticonvulsant activity in CF1 mouse assessed as protection against subcutaneous metrazole-induced seizures at 100 mg/kg, ip after 0.5 hrs; assay type: functional, organism-based; design: dose 100 mg/kg
[6] = tested on: Mus musculus; test: Anticonvulsant activity in CF1 mouse assessed as protection against maximal electroshock-induced seizures at 30 mg/kg, ip after 4 hrs; assay type: functional, organism-based; design: dose 30 mg/kg
Summary of the method: (§2)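 Male CF-1 albino mice (18–25 g), dosed i.p. at 30, 100 or 300 mg/kg in 0.5% methyl cellulose/water or PEG 200 (0.01 ml/g); tested at intervals after dosing; protection = abolition of hind limb tonic extensor component of MES seizure; scored as protected/tested.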

[7] = tested on: Mus musculus; test: Anticonvulsant activity in CF1 mouse assessed as protection against maximal electroshock-induced seizures at 100 mg/kg, ip after 4 hrs; assay type: functional, organism-based; design: dose 100 mg/kg; summary of the method: as §2
[8] = tested on: Mus musculus; test: Anticonvulsant activity in CF1 mouse assessed as protection against subcutaneous metrazole-induced seizures at 300 mg/kg, ip after 4 hrs; assay type: functional, organism-based; design: dose 300 mg/kg
[9] = tested on: Mus musculus; test: Anticonvulsant activity in CF1 mouse assessed as protection against 6 Hz electric shock-induced seizures at 100 mg/kg, ip after 0.25 hrs; assay type: functional, organism-based; design: dose 100 mg/kg
Summary of the method: (§3)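 Male CF-1 albino mice (18–25 g), compound suspended in 0.5% methyl cellulose/water or PEG 200, given i.p.; four mice per time point (0.25, 0.5, 1.0, 2.0, 4 h) challenged via corneal electrodes at 6 Hz, 32 mA for 3 s, current eliciting psychomotor seizure in 97% of animals; reported as protected/tested.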

[10] = tested on: Mus musculus; test: Neurotoxicity in CF1 mouse at 300 mg/kg, ip after 0.5 hrs by rotarod test; assay type: toxicity, organism-based; design: dose 300 mg/kg, route intraperitoneal; settings: in vivo; summary of the method: as §1
[11] = tested on: Mus musculus; test: Anticonvulsant activity in CF1 mouse assessed as protection against 6 Hz electric shock-induced seizures at 100 mg/kg, ip after 0.5 hrs; assay type: functional, organism-based; design: dose 100 mg/kg; summary of the method: as §3
[12] = tested on: Mus musculus; test: Neurotoxicity in CF1 mouse at 100 mg/kg, ip after 4 hrs by rotarod test; assay type: toxicity, organism-based; design: dose 100 mg/kg, route intraperitoneal; settings: in vivo; summary of the method: as §1
[13] = tested on: Mus musculus; test: Neurotoxicity in CF1 mouse at 30 mg/kg, ip after 4 hrs by rotarod test; assay type: toxicity, organism-based; design: dose 30 mg/kg, route intraperitoneal; settings: in vivo; summary of the method: as §1
[14] = tested on: Mus musculus; test: Anticonvulsant activity in CF1 mouse assessed as protection against 6 Hz electric shock-induced seizures at 100 mg/kg, ip after 4 hrs; assay type: functional, organism-based; design: dose 100 mg/kg; summary of the method: as §3
[15] = tested on: Mus musculus; test: Anticonvulsant activity in CF1 mouse assessed as protection against subcutaneous metrazole-induced seizures at 30 mg/kg, ip after 4 hrs; assay type: functional, organism-based; design: dose 30 mg/kg
[16] = tested on: Mus musculus; test: Anticonvulsant activity in CF1 mouse assessed as protection against maximal electroshock-induced seizures at 100 mg/kg, ip after 0.5 hrs; assay type: functional, organism-based; design: dose 100 mg/kg; summary of the method: as §2
[17] = tested on: Mus musculus; test: Neurotoxicity in CF1 mouse at 100 mg/kg, ip after 0.5 hrs by rotarod test; assay type: toxicity, organism-based; design: dose 100 mg/kg, route intraperitoneal; settings: in vivo; summary of the method: as §1
[18] = tested on: Mus musculus; test: Anticonvulsant activity in CF1 mouse assessed as protection against subcutaneous metrazole-induced seizures at 300 mg/kg, ip after 0.5 hrs; assay type: functional, organism-based; design: dose 300 mg/kg
[19] = tested on: Mus musculus; test: Anticonvulsant activity in CF1 mouse assessed as protection against 6 Hz electric shock-induced seizures at 100 mg/kg, ip after 2 hrs; assay type: functional, organism-based; design: dose 100 mg/kg; summary of the method: as §3
[20] = tested on: Mus musculus; test: Anticonvulsant activity in CF1 mouse assessed as protection against maximal electroshock-induced seizures at 30 mg/kg, ip after 0.5 hrs; assay type: functional, organism-based; design: dose 30 mg/kg; summary of the method: as §2
[21] = tested on: Mus musculus; test: Anticonvulsant activity in CF1 mouse assessed as protection against maximal electroshock-induced seizures at 300 mg/kg, ip after 0.5 hrs; assay type: functional, organism-based; design: dose 300 mg/kg; summary of the method: as §2
[22] = tested on: Mus musculus; test: Anticonvulsant activity in CF1 mouse assessed as protection against 6 Hz electric shock-induced seizures at 100 mg/kg, ip after 1 hr; assay type: functional, organism-based; design: dose 100 mg/kg; summary of the method: as §3
[23] = tested on: Mus musculus; test: Anticonvulsant activity in CF1 mouse assessed as protection against maximal electroshock-induced seizures at 300 mg/kg, ip after 4 hrs; assay type: functional, organism-based; design: dose 300 mg/kg; summary of the method: as §2

Row | Compound | Activity [1] | Activity [2] | Activity [3] | Activity [4] | Activity [5] | Activity [6] | Activity [7] | Activity [8] | Activity [9] | Activity [10] | Activity [11] | Activity [12] | Activity [13] | Activity [14] | Activity [15] | Activity [16] | Activity [18] | Activity [19] | Activity [20] | Activity [21] | further results
1 | CCCOc1c(C(=O)NN=C2CCCCC2)sc(C(=O)NN=C2CCCCC2)c1OCCC | inactive | inactive | Non-toxic | Non-toxic | inactive | inactive | inactive | inactive | inactive | Non-toxic | inactive | Non-toxic | Non-toxic | inactive | inactive | inactive | inactive | inactive | inactive | inactive | Activity [17]: Non-toxic; Activity [22]: inactive
2 | CCCOc1c(C(=O)N/N=C(\c2ccccc2)c2ccc(Br)s2)sc(C(=O)N/N=C(\c2ccccc2)c2ccc(Br)s2)c1OCCC | inactive | inactive | Non-toxic | Non-toxic | inactive | inactive | inactive | inactive | inactive | Toxic | inactive | Toxic | Non-toxic | inactive | inactive | inactive | inactive | inactive | inactive | inactive | Activity [17]: Toxic; Activity [23]: inactive; Activity [22]: inactive
3 | CCCOc1c(C(=O)NN=C(c2ccccc2)c2ccccc2)sc(C(=O)NN=C(c2ccccc2)c2ccccc2)c1OCCC | inactive | inactive | Non-toxic | Non-toxic | inactive | inactive | inactive | inactive | inactive | Non-toxic | inactive | Non-toxic | Non-toxic | inactive | inactive | inactive | inactive | inactive | inactive | inactive | Activity [23]: inactive; Activity [22]: inactive
